The target of data set [1] is Acidic phospholipase A2 2 (Naja naja) (UniProt P15445). Description: Inhibition of Naja naja venom group 1 secretory phospholipase A2 at 10 uM by liquid scintillation counting. The gist of the method:
(§1)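 Enzyme diluted in 100 mM Tris-HCl, 1 mM CaCl2, pH 7.5, preincubated 5 min at 37 °C with compound or vehicle. Substrate was autoclaved E. coli CECT 101 membranes labelled with [3H]oleic acid. Reaction ran 15 min, stopped with ice-cold BSA (0.07% w/v final), spun 1200g 10 min at 4 °C, supernatant counted. IC50 from ≥4 concentrations; mean ± SEM, n = 6.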

For data set [2], the target named is T1, Cytosolic phospholipase A2 (Mus musculus) (UniProt P47713).
T1 sequence (whole entry): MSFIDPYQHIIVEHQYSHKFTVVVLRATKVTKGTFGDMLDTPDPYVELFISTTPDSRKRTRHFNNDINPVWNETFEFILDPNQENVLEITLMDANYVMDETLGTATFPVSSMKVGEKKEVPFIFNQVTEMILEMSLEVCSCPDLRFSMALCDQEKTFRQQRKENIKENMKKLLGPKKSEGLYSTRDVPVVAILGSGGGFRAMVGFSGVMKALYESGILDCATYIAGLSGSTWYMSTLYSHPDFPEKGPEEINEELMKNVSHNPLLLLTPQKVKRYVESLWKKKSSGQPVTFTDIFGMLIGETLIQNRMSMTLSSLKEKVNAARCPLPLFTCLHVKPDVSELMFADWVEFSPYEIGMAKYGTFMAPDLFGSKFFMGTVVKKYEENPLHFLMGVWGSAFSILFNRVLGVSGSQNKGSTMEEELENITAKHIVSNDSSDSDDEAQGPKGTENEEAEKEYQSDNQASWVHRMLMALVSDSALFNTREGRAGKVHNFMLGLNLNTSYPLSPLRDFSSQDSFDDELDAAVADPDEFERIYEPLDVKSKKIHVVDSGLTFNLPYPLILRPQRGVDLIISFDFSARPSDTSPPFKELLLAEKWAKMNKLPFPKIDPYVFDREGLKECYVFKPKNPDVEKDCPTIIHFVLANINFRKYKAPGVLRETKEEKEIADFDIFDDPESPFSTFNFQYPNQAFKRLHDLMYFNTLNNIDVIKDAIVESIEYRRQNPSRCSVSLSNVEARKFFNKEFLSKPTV
The data set is described as follows: Inhibition of group 4 cytosolic phospholipase A2 in mouse RAW264.7 cells at 10 uM. Type of data set: cell-based. The gist of the method: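 Enzyme was the cytosolic fraction of RAW 264.7 macrophages. Substrate 1-palmitoyl-2-[14C]arachidonyl-sn-glycero-3-phosphocholine. Compound added in methanol (<1% final) just before the enzyme. Incubation 60 min at 37 °C, stopped with isopropanol-heptane-H2SO4. Released arachidonate extracted into hexane, cleaned on silica gel and counted. Mean ± SEM, n = 6.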

Data set [3] can be described thus: Cytotoxicity against human neutrophils assessed as inhibition of cell viability at 10 uM after 16 to 40 hrs by MTT assay. Type of data set: cell-based, Neutrophil. The conditions noted are these: read-out: INH. In a few lines: (§2)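 Cytotoxicity measured on purified human neutrophils as mitochondrial-dependent reduction of MTT to formazan; compounds tested up to 10 µM, reported as % inhibition of viability. Mean ± SEM, n = 6.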
For orientation: Tetrazolium assays rely on reduction of a dye to a coloured formazan, in cell work by metabolically active cells.

In data set [4] the test system is Neutrophil. Description: Inhibition of TPA-induced chemiluminescence response in human neutrophils at 10 uM after 7 mins. Type of data set: functional. The gist of the method: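 Neutrophils (2.5 × 10^6/mL) mixed with luminol (40 µM) and stimulated with 1 µM TPA; chemiluminescence read at 7 min, the time of maximal production. % inhibition at 10 µM; mean ± SEM, n = 6.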

In the next data set the target is T2, Phospholipase A2 (Apis mellifera, UniProt P00630).
T2 sequence (P00630 whole entry): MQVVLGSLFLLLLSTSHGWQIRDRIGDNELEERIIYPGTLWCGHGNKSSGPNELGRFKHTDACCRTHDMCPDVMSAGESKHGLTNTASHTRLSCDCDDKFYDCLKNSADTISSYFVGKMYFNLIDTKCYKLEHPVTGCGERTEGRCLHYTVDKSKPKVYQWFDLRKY
The data set is described as follows: Inhibition of bee venom group 3 secretory phospholipase A2 by liquid scintillation counting. In a few lines: as §1

Data set [5] concerns the target T1, Cytosolic phospholipase A2 (Mus musculus). Description: Inhibition of group 4 cytosolic phospholipase A2 in mouse RAW264.7 cells. Type of data set: cell-based. In a few lines:
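Enzyme source was cytosolic fractions of RAW 264.7 cells. Substrate was 1-palmitoyl-2-[14C]arachidonyl-PC (2 × 10^6 cpm). Compounds were added in methanol (final <1%) just before the enzyme. After 60 min at 37 °C, the reaction was stopped with isopropanol/heptane/0.5 M H2SO4 and extracted into hexane with silica gel. Released arachidonate was counted.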

The target of data set [6] is Phospholipase A2, major isoenzyme (Sus scrofa) (UniProt P00592). Description: Inhibition of pig pancreatic group 1 secretory phospholipase A2 at 10 uM by liquid scintillation counting. In a few lines: (§3)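 Substrate was E. coli CECT 101 membranes labelled with [3H]oleic acid and autoclaved. Enzyme in 100 mM Tris-HCl/1 mM CaCl2, pH 7.5, was preincubated 5 min at 37 °C with compound or vehicle, then incubated 15 min with membranes. The reaction was stopped with ice-cold BSA (final 0.07%) and centrifuged, and supernatant radioactivity was counted. IC50 from ≥4 concentrations; n = 6.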

The target in data set [7] is T3, Phospholipase A2 (Apis mellifera) (UniProt P00630).
T3 sequence (whole entry): T2 sequence (P00630 whole entry)
The data set is described as follows: Inhibition of bee venom group 3 secretory phospholipase A2 at 10 uM by liquid scintillation counting. In a few lines: as §1

For data set [8], the system named is Neutrophil. The data set is described as follows: Inhibition of cytochalasin B and fMLP-stimulated human neutrophil degranulation assessed as inhibition of elastase release at 10 uM preincubated for 5 mins before cytochalasin B and fMLP challenge measured after 20 mins by microtiter plate assay. Type of data set: functional. The gist of the method: (§4)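 Neutrophils (2.5 × 10^6/mL) preincubated 5 min with compound or vehicle, then stimulated 10 min at 37 °C with cytochalasin B (10 µM) + FMLP (10 nM). Supernatants incubated 20 min at 37 °C with Boc-L-alanine p-nitrophenyl ester (200 µM); p-nitrophenol read at 414 nm. IC50 from ≥4 concentrations, n = 6.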

The test system of data set [9] is Neutrophil. The data set is described as follows: Inhibition of cytochalasin B and fMLP-stimulated human neutrophil degranulation assessed as inhibition of elastase release preincubated for 5 mins before cytochalasin B and fMLP challenge measured after 20 mins by microtiter plate assay. Type of data set: functional, cell-based. The gist of the method:
as §4

For data set [10], the target named is T4, Phospholipase A2, membrane associated (Homo sapiens, UniProt P14555).
T4 sequence (P14555 whole entry): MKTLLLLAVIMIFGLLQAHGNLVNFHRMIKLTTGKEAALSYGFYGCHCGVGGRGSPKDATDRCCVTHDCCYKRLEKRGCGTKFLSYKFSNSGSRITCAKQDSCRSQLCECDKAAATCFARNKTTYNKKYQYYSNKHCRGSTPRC
The data set is described as follows: Inhibition of human synovial recombinant group 2 secretory phospholipase A2 by liquid scintillation counting. In a few lines: as §3

The target of data set [11] is T5, Phospholipase A2, membrane associated (Homo sapiens) (UniProt P14555).
T5 sequence (whole entry): T4 sequence (P14555 whole entry)
The data set is described as follows: Inhibition of human synovial recombinant group 2 secretory phospholipase A2 at 10 uM by liquid scintillation counting. In a few lines:
as §3

Data set [12] has as its target Phospholipase A2, major isoenzyme (Sus scrofa, UniProt P00592). Description: Inhibition of pig pancreatic group 1 secretory phospholipase A2 by liquid scintillation counting. The gist of the method:
as §3

The nature of data set [13]: Cytotoxicity against human neutrophils up to 10 uM after 16 to 40 hrs by MTT assay. The conditions noted are these: neutrophil. Type of data set: cell-based. In a few lines:
as §2

[14] abbreviates: Homo sapiens, Neutrophil, read-out: IC50.

The structures appear in SMILES notation. Activity calls are given as the source filed them. No cut-off for these calls is given here.

Chain of Acidic phospholipase A2 2 (Naja naja) (P15445 whole entry): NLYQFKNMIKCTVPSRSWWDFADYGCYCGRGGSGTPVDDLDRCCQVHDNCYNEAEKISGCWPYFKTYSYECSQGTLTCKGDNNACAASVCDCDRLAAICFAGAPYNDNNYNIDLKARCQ
Chain of Phospholipase A2, major isoenzyme (Sus scrofa) (P00592 23-146 limits assumed): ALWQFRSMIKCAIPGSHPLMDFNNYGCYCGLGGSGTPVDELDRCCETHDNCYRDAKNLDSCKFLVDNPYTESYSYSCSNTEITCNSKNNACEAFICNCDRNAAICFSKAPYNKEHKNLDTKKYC
Chain of Phospholipase A2, major isoenzyme (P00592 whole entry): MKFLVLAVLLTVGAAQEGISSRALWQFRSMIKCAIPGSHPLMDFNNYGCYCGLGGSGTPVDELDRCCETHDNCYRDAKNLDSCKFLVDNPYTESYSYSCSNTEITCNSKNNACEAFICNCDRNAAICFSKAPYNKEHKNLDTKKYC

As usually defined, the inhibition is how much of the control response was suppressed. On to `CC1=C(CC/C(C)=C/CCC2=CC[C@H](C3=CC(=O)O[C@H]3O)O[C@H]2O)C(C)(C)CCC1`, for which the inhibition was 17% in data set [1] and 44.6% in data set [2].

A word on the IC50: it is the midpoint of a concentration-inhibition curve. As to `COC1=CC(=O)C(O)=C(C[C@@]2(C)CC[C@]3(C)C(C)=CCC[C@H]3[C@H]2C)C1=O` [BOLINAQUINONE], the cytotoxicity at 10 µM in data set [3] stood at 14%. For the same molecule, the results for the inhibition at 10 µM in the data set on Neutrophil [4] and in the data set on Neutrophil [8] were 40.1% and 68.1%, respectively. Further, the concentration for half-maximal inhibition (IC50) was 0.1 µM on Phospholipase A2, 5.2 µM with Neutrophil [9] (setting [14]), 0.2 µM in [10] and 0.4 µM in [12]. Further, the inhibition was 26% in data set [1], 86.4% in [6], 99.1% in [7] and 100% in [11]. For the same molecule, in [5], the inhibition result is “inactive”.

In the case of `COC(=O)[C@]1(O)C=C(OC)C(=O)[C@@H]1C[C@@]1(C)CC[C@]2(C)C(C)=CCC[C@H]2[C@H]1C` [DYSIDENONE A], in [5], the inhibition entry was “inactive”. Moreover, the Activity result in data set [13] is reported as “Non-toxic”.

With `COC(=O)[C@@]1(O)C=C(OC)C(=O)[C@H]1C[C@@]1(C)CC[C@]2(C)C(C)=CCC[C@H]2[C@H]1C` [DYSIDENONE B], the inhibition entry in [5] was “inactive”. In data set [13], the Activity entry is “Non-toxic”.

In the case of `CC1=CCC[C@H]2[C@@H](C)[C@@](C)(CC3=C(O)C(=O)C=C(NCCS(=O)(=O)O)C3=O)CC[C@]12C` [DYSIDINE], in data set [3], the cytotoxicity at 10 µM was 0.3%. The inhibition at 10 µM with Neutrophil [4] is 44.4%; in the data set with Neutrophil [8], 90.7%. The inhibition was found to be 0.7% in data set [1], 1.2% in data set [6], 33.4% in data set [7] and 73.8% in data set [11]. The inhibition result in data set [5] is “inactive”. In data set [13], the Activity result is “Non-toxic”. Besides, the values for the half-maximal inhibitory concentration (IC50) (with Neutrophil [9] (setting [14]); with Neutrophil [9] (neutrophil); in data set [10]) were 1.3 µM, “Dose-dependent effect” and 2 µM, respectively.

The values are drawn from ChEMBL document CHEMBL1150837, “New sesquiterpene derivatives from the sponge Dysidea species with a selective inhibitor profile against human phospholipase A2 and other leukocyte functions” (J Nat Prod, 2001).
